Test results reported in ChEMBL document CHEMBL5058577, “EUbOPEN Chemogenomics Library 2 (Multiplex)” (2022).

Test system: Fibroblast
Experiment: Multiplex assay against human fibroblast
Format: toxicity, cell-based
How it was run: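 Values for tubulin, mitochondrial-mass and membrane-permeability phenotypes are per cents of cells with healthy nuclei. These cells were identified by CellPathfinder machine-learning gating of live cells that had been stained at seeding with Hoechst33342, BioTracker Green Microtubule Cytoskeleton Dye, MitoTracker Red and Annexin V Alexa Fluor 680 and imaged on a CQ1 microscope at 37°C and 5% CO2 after compound addition. The gating first set Hoechst high-intensity objects apart from normal cells, then split normal cells into healthy, pyknosed or fragmented nuclei, and pyknosed cells into mitotic or apoptotic.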

[1] = 12 h, 1 µM, compound concentration 1 uM, replicate 1
[2] = 12 h, 1 µM, compound concentration 1 uM, replicate 2
[3] = 12 h, 10 µM, compound concentration 10 uM, replicate 1
[4] = 12 h, 10 µM, compound concentration 10 uM, replicate 2
[5] = 24 h, 1 µM, compound concentration 1 uM, replicate 1
[6] = 24 h, 1 µM, compound concentration 1 uM, replicate 2
[7] = 24 h, 10 µM, compound concentration 10 uM, replicate 1
[8] = 24 h, 10 µM, compound concentration 10 uM, replicate 2
[9] = 48 h, 1 µM, compound concentration 1 uM, replicate 1
[10] = 48 h, 1 µM, compound concentration 1 uM, replicate 2
[11] = 48 h, 10 µM, compound concentration 10 uM, replicate 1
[12] = 48 h, 10 µM, compound concentration 10 uM, replicate 2

CC1(COc2ccc3c(c2)ncn3-c2ccc3cccc(N4CCC(N)CC4)c3n2)COC1 [CRENOLANIB]
Population Apoptotic (%) [1]: 61%
Population Fragmented Nuclei (%) [1]: 27%
Population Healthy Nuclei (%) [1]: 60%
Population Hoechst High Intensity Objects (%) [1]: 2%
Population Membrane Permeable-Phenotype (%) [1]: 0%
Population Mitochondria Different-Phenotype (%) [1]: 4%
Population Mitotic Cells (%) [1]: 38%
Population Normal (%) [1]: 97%
Population Pyknosed Nuclei (%) [1]: 12%
Population Tubulin-Different-Phenotype (%) [1]: 48%
Population Apoptotic (%) [2]: 18%
Population Fragmented Nuclei (%) [2]: 33%
Population Healthy Nuclei (%) [2]: 47%
Population Hoechst High Intensity Objects (%) [2]: 4%
Population Membrane Permeable-Phenotype (%) [2]: 7%
Population Mitochondria Different-Phenotype (%) [2]: 9%
Population Mitotic Cells (%) [2]: 81%
Population Normal (%) [2]: 95%
Population Pyknosed Nuclei (%) [2]: 18%
Population Tubulin-Different-Phenotype (%) [2]: 67%
Population Apoptotic (%) [3]: 33%
Population Fragmented Nuclei (%) [3]: 21%
Population Healthy Nuclei (%) [3]: 48%
Population Hoechst High Intensity Objects (%) [3]: 4%
Population Membrane Permeable-Phenotype (%) [3]: 2%
Population Mitochondria Different-Phenotype (%) [3]: 6%
Population Mitotic Cells (%) [3]: 66%
Population Normal (%) [3]: 95%
Population Pyknosed Nuclei (%) [3]: 30%
Population Tubulin-Different-Phenotype (%) [3]: 43%
Population Apoptotic (%) [4]: 34%
Population Fragmented Nuclei (%) [4]: 29%
Population Healthy Nuclei (%) [4]: 40%
Population Hoechst High Intensity Objects (%) [4]: 13%
Population Membrane Permeable-Phenotype (%) [4]: 6%
Population Mitochondria Different-Phenotype (%) [4]: 9%
Population Mitotic Cells (%) [4]: 65%
Population Normal (%) [4]: 86%
Population Tubulin-Different-Phenotype (%) [4]: 48%
Population Apoptotic (%) [5]: 92%
Population Fragmented Nuclei (%) [5]: 29%
Population Healthy Nuclei (%) [5]: 60%
Population Hoechst High Intensity Objects (%) [5]: 0%
Population Membrane Permeable-Phenotype (%) [5]: 0%
Population Mitochondria Different-Phenotype (%) [5]: 9%
Population Mitotic Cells (%) [5]: 7%
Population Normal (%) [5]: 99%
Population Pyknosed Nuclei (%) [5]: 9%
Population Tubulin-Different-Phenotype (%) [5]: 61%
Population Apoptotic (%) [6]: 50%
Population Fragmented Nuclei (%) [6]: 41%
Population Healthy Nuclei (%) [6]: 48%
Population Hoechst High Intensity Objects (%) [6]: 1%
Population Membrane Permeable-Phenotype (%) [6]: 4%
Population Mitotic Cells (%) [6]: 50%
Population Normal (%) [6]: 98%
Population Pyknosed Nuclei (%) [6]: 10%
Population Tubulin-Different-Phenotype (%) [6]: 63%
Population Apoptotic (%) [7]: 36%
Population Fragmented Nuclei (%) [7]: 23%
Population Healthy Nuclei (%) [7]: 51%
Population Hoechst High Intensity Objects (%) [7]: 16%
Population Membrane Permeable-Phenotype (%) [7]: 0%
Population Mitochondria Different-Phenotype (%) [7]: 8%
Population Mitotic Cells (%) [7]: 63%
Population Normal (%) [7]: 83%
Population Pyknosed Nuclei (%) [7]: 24%
Population Tubulin-Different-Phenotype (%) [7]: 23%
Population Apoptotic (%) [8]: 34%
Population Fragmented Nuclei (%) [8]: 25%
Population Healthy Nuclei (%) [8]: 46%
Population Hoechst High Intensity Objects (%) [8]: 17%
Population Membrane Permeable-Phenotype (%) [8]: 6%
Population Mitochondria Different-Phenotype (%) [8]: 6%
Population Mitotic Cells (%) [8]: 65%
Population Normal (%) [8]: 82%
Population Pyknosed Nuclei (%) [8]: 28%
Population Tubulin-Different-Phenotype (%) [8]: 38%
Population Apoptotic (%) [9]: 75%
Population Fragmented Nuclei (%) [9]: 32%
Population Healthy Nuclei (%) [9]: 60%
Population Hoechst High Intensity Objects (%) [9]: 1%
Population Membrane Permeable-Phenotype (%) [9]: 0%
Population Mitochondria Different-Phenotype (%) [9]: 8%
Population Mitotic Cells (%) [9]: 25%
Population Normal (%) [9]: 98%
Population Pyknosed Nuclei (%) [9]: 7%
Population Tubulin-Different-Phenotype (%) [9]: 55%
Population Apoptotic (%) [10]: 20%
Population Fragmented Nuclei (%) [10]: 44%
Population Healthy Nuclei (%) [10]: 44%
Population Hoechst High Intensity Objects (%) [10]: 0%
Population Membrane Permeable-Phenotype (%) [10]: 5%
Population Mitochondria Different-Phenotype (%) [10]: 7%
Population Mitotic Cells (%) [10]: 80%
Population Normal (%) [10]: 99%
Population Pyknosed Nuclei (%) [10]: 12%
Population Tubulin-Different-Phenotype (%) [10]: 74%
Population Apoptotic (%) [11]: 42%
Population Fragmented Nuclei (%) [11]: 16%
Population Healthy Nuclei (%) [11]: 62%
Population Hoechst High Intensity Objects (%) [11]: 24%
Population Membrane Permeable-Phenotype (%) [11]: 1%
Population Mitochondria Different-Phenotype (%) [11]: 6%
Population Mitotic Cells (%) [11]: 57%
Population Normal (%) [11]: 75%
Population Pyknosed Nuclei (%) [11]: 21%
Population Tubulin-Different-Phenotype (%) [11]: 23%
Population Apoptotic (%) [12]: 37%
Population Fragmented Nuclei (%) [12]: 23%
Population Healthy Nuclei (%) [12]: 42%
Population Hoechst High Intensity Objects (%) [12]: 21%
Population Mitotic Cells (%) [12]: 62%
Population Normal (%) [12]: 78%
Population Pyknosed Nuclei (%) [12]: 33%
Population Tubulin-Different-Phenotype (%) [12]: 27%

C[C@@H]1C[C@H]2[C@@H]3CCC4=CC(=O)C=C[C@]4(C)[C@@]3(F)[C@@H](O)C[C@]2(C)[C@@]1(O)C(=O)CO [DEXAMETHASONE]
Population Apoptotic (%) [1]: 62%
Population Fragmented Nuclei (%) [1]: 18%
Population Healthy Nuclei (%) [1]: 66%
Population Hoechst High Intensity Objects (%) [1]: 7%
Population Membrane Permeable-Phenotype (%) [1]: 0%
Population Mitochondria Different-Phenotype (%) [1]: 2%
Population Mitotic Cells (%) [1]: 37%
Population Normal (%) [1]: 92%
Population Pyknosed Nuclei (%) [1]: 15%
Population Tubulin-Different-Phenotype (%) [1]: 26%
Population Apoptotic (%) [2]: 38%
Population Fragmented Nuclei (%) [2]: 30%
Population Healthy Nuclei (%) [2]: 48%
Population Hoechst High Intensity Objects (%) [2]: 3%
Population Membrane Permeable-Phenotype (%) [2]: 9%
Population Mitochondria Different-Phenotype (%) [2]: 4%
Population Mitotic Cells (%) [2]: 61%
Population Normal (%) [2]: 96%
Population Pyknosed Nuclei (%) [2]: 20%
Population Tubulin-Different-Phenotype (%) [2]: 52%
Population Apoptotic (%) [3]: 35%
Population Fragmented Nuclei (%) [3]: 20%
Population Healthy Nuclei (%) [3]: 65%
Population Hoechst High Intensity Objects (%) [3]: 2%
Population Membrane Permeable-Phenotype (%) [3]: 1%
Population Mitochondria Different-Phenotype (%) [3]: 5%
Population Mitotic Cells (%) [3]: 65%
Population Normal (%) [3]: 98%
Population Pyknosed Nuclei (%) [3]: 13%
Population Tubulin-Different-Phenotype (%) [3]: 22%
Population Apoptotic (%) [4]: 30%
Population Fragmented Nuclei (%) [4]: 24%
Population Healthy Nuclei (%) [4]: 52%
Population Hoechst High Intensity Objects (%) [4]: 6%
Population Membrane Permeable-Phenotype (%) [4]: 4%
Population Mitochondria Different-Phenotype (%) [4]: 2%
Population Mitotic Cells (%) [4]: 69%
Population Normal (%) [4]: 93%
Population Pyknosed Nuclei (%) [4]: 23%
Population Tubulin-Different-Phenotype (%) [4]: 53%
Population Apoptotic (%) [5]: 48%
Population Fragmented Nuclei (%) [5]: 14%
Population Healthy Nuclei (%) [5]: 68%
Population Hoechst High Intensity Objects (%) [5]: 5%
Population Membrane Permeable-Phenotype (%) [5]: 1%
Population Mitochondria Different-Phenotype (%) [5]: 3%
Population Mitotic Cells (%) [5]: 52%
Population Normal (%) [5]: 94%
Population Pyknosed Nuclei (%) [5]: 17%
Population Tubulin-Different-Phenotype (%) [5]: 26%
Population Apoptotic (%) [6]: 31%
Population Fragmented Nuclei (%) [6]: 29%
Population Healthy Nuclei (%) [6]: 50%
Population Hoechst High Intensity Objects (%) [6]: 6%
Population Membrane Permeable-Phenotype (%) [6]: 4%
Population Mitochondria Different-Phenotype (%) [6]: 1%
Population Mitotic Cells (%) [6]: 68%
Population Normal (%) [6]: 93%
Population Pyknosed Nuclei (%) [6]: 19%
Population Tubulin-Different-Phenotype (%) [6]: 53%
Population Apoptotic (%) [7]: 42%
Population Fragmented Nuclei (%) [7]: 15%
Population Healthy Nuclei (%) [7]: 65%
Population Hoechst High Intensity Objects (%) [7]: 3%
Population Membrane Permeable-Phenotype (%) [7]: 1%
Population Mitochondria Different-Phenotype (%) [7]: 6%
Population Mitotic Cells (%) [7]: 57%
Population Normal (%) [7]: 96%
Population Pyknosed Nuclei (%) [7]: 18%
Population Tubulin-Different-Phenotype (%) [7]: 22%
Population Apoptotic (%) [8]: 30%
Population Fragmented Nuclei (%) [8]: 30%
Population Healthy Nuclei (%) [8]: 44%
Population Hoechst High Intensity Objects (%) [8]: 6%
Population Membrane Permeable-Phenotype (%) [8]: 10%
Population Mitochondria Different-Phenotype (%) [8]: 2%
Population Mitotic Cells (%) [8]: 69%
Population Normal (%) [8]: 93%
Population Pyknosed Nuclei (%) [8]: 24%
Population Tubulin-Different-Phenotype (%) [8]: 45%
Population Apoptotic (%) [9]: 46%
Population Fragmented Nuclei (%) [9]: 22%
Population Healthy Nuclei (%) [9]: 52%
Population Hoechst High Intensity Objects (%) [9]: 6%
Population Membrane Permeable-Phenotype (%) [9]: 2%
Population Mitochondria Different-Phenotype (%) [9]: 4%
Population Mitotic Cells (%) [9]: 53%
Population Normal (%) [9]: 93%
Population Pyknosed Nuclei (%) [9]: 24%
Population Tubulin-Different-Phenotype (%) [9]: 34%
Population Apoptotic (%) [10]: 37%
Population Fragmented Nuclei (%) [10]: 38%
Population Healthy Nuclei (%) [10]: 46%
Population Hoechst High Intensity Objects (%) [10]: 4%
Population Membrane Permeable-Phenotype (%) [10]: 4%
Population Mitotic Cells (%) [10]: 62%
Population Normal (%) [10]: 95%
Population Pyknosed Nuclei (%) [10]: 14%
Population Tubulin-Different-Phenotype (%) [10]: 53%
Population Apoptotic (%) [11]: 50%
Population Fragmented Nuclei (%) [11]: 22%
Population Healthy Nuclei (%) [11]: 55%
Population Hoechst High Intensity Objects (%) [11]: 4%
Population Membrane Permeable-Phenotype (%) [11]: 0%
Population Mitochondria Different-Phenotype (%) [11]: 7%
Population Mitotic Cells (%) [11]: 50%
Population Normal (%) [11]: 95%
Population Pyknosed Nuclei (%) [11]: 22%
Population Tubulin-Different-Phenotype (%) [11]: 19%
Population Apoptotic (%) [12]: 37%
Population Fragmented Nuclei (%) [12]: 36%
Population Healthy Nuclei (%) [12]: 43%
Population Hoechst High Intensity Objects (%) [12]: 7%
Population Membrane Permeable-Phenotype (%) [12]: 10%
Population Mitochondria Different-Phenotype (%) [12]: 0%
Population Mitotic Cells (%) [12]: 62%
Population Normal (%) [12]: 92%
Population Pyknosed Nuclei (%) [12]: 20%
Population Tubulin-Different-Phenotype (%) [12]: 39%
